The results in this text go back to ChEMBL document CHEMBL5029154, “Design, Synthesis, and Biological Evaluation of Organic Nitrite (NO2-) Donors as Potential Anticerebral Ischemia Agents” (J Med Chem, 2021).

Data set [1] in a line: Stability of the compound in pH 7.4 saline assessed as half life at 200 uM measured after 24 hrs by HPLC analysis. The note with it: saline pH 7.4, pH 7.4. It counts as physicochemical.
The nature of data set [2]: Stability of the compound in rat plasma assessed as half life at 200 uM measured after 24 hrs by HPLC analysis. It counts as ADME, cell-free.
Data set [3] deals with Cortical neurone. The data set is described as follows: Induction of NQO1 mRNA transcript level in OGD/R-induced rat primary cortical neuron pretreated at 1.8 uM for 24 hrs followed by subjected to OGD for 2 hrs measured after 24 hrs under normoxic condition by RT-qPCR analysis. It counts as functional, tissue-based. The gist of the method: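 Primary rat cortical neurons were pretreated with 1.8 μM compound for 24 h, given 2 h OGD, then 24 h normoxic culture. Nrf2, HO-1 and NQO1 mRNA were measured by RT-qPCR. Cytoplasmic and nuclear protein (30 μg/lane) were blotted for Nrf2, with lamin A and β-actin as references, and quantified by densitometry as the nuclear:cytoplasmic ratio. Three independent experiments, mean ± SD.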
On the technique in general: In qPCR the cycle at which signal appears reflects the starting amount.

Data set [4] deals with Cortical neurone. The data set is described as follows: Neuroprotective activity against in OGD/R-induced rat cortical neuron cytotoxicity assessed as activation of NO/cGMP/PKG pathway by measuring increase in PKG expression pretreated at 1.8 uM for 24 hrs followed by subjected to OGD for 2 hrs measured after 24 hrs under normoxic condition by Western blot analysis. It counts as functional, tissue-based. On the technique in general: A western blot detects proteins with antibodies after separation by electrophoresis.

The subject of data set [5] is Rattus norvegicus. Briefly: Neuroprotective activity against middle cerebral artery occlusion-induced ischemia-reperfusion injury Sprague-Dawley rat model assessed as decrease in cerebral edema degree at 95 to 9500 microg/kg, iv pretreated for 2 hrs followed by reperfusion measured after 24 hrs. The format is functional, organism-based. Conditions: dose 95-9500 µg/kg. The gist of the method: (§1)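 Male SD rats (N = 8/group) were dosed iv at 95, 950 or 9500 μg/kg 2 h before 2 h MCAO (nylon suture, chloral hydrate anesthesia), then reperfused. Where used, PTIO 1 mg/kg iv was given 30 min before compound. At 24 h, blinded assessment covered Longa deficit score, TTC-stained 2 mm sections (infarct area/whole area), and edema by wet/dry weight.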

Data set [6] concerns Rattus norvegicus. The data set is described as follows: Neuroprotective activity against middle cerebral artery occlusion-induced ischemia-reperfusion injury Sprague-Dawley rat model assessed as decrease in neurologic deficit scores at 950 microg/kg, iv pretreated for 2 hrs followed by reperfusion measured after 24 hrs in presence of PTIO. It counts as functional, organism-based. The note with it: dose 950.0 µg/kg. The gist of the method:
as §1

The nature of data set [7]: Toxicity in Sprague-Dawley rat assessed as effect on blood pressure at 950 microg/kg, iv measured upto 24 hrs. It counts as organism-based. Conditions: in vivo, 0.95 mg/kg, dose 950 µg/kg. The gist of the method: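 Male Sprague-Dawley rats (12 weeks, 200−220 g, SPF housing, free chow and water) received a single iv tail-vein injection of test compound or vehicle control, n = 3 per group, followed by blood pressure measurement.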

Data set [8] has as its system Rattus norvegicus. The data set is described as follows: Neuroprotective activity against middle cerebral artery occlusion-induced ischemia-reperfusion injury Sprague-Dawley rat model assessed as decrease in cerebral edema degree at 95 to 9500 microg/kg, iv treated immediately reperfusion measured after 24 hrs. The format is functional, organism-based. The note with it: dose 95-9500 µg/kg. The gist of the method:
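Male SD rats (12 weeks, 200–220 g; N = 8/group) underwent MCAO under […] (350 mg/kg) using a nylon intraluminal suture for 2 h, then reperfusion. Compound (95, 950 or 9500 μg/kg) was given iv immediately after reperfusion; where used, PTIO 1 mg/kg iv was given 30 min before. At 24 h, blinded scoring covered Longa neurological deficit, TTC infarct area/whole area, and edema from wet/dry brain weight (105 °C, 24 h).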

In data set [9] the test system is Rattus norvegicus. Briefly: In vivo activation of Nrf2 middle cerebral artery occlusion-induced ischemia-reperfusion injury Sprague-Dawley rat model assessed as phosphorylation at 950 microg/kg, iv treated immediately reperfusion measured after 24 hrs. It counts as functional, organism-based. Conditions: dose 950.0 µg/kg. The gist of the method: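 Paraffin sections (3 μm) from MCAO rats were immunostained with anti-phospho-Nrf2 (1:100) and DAB, then scored blinded by average optical density over five fields per sample.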

Data set [10] deals with Rattus norvegicus. The data set is described as follows: Neuroprotective activity against middle cerebral artery occlusion-induced ischemia-reperfusion injury Sprague-Dawley rat model assessed as increase in AuroraB + cells in cerebral ischemic penumbra at 95 to 950 microg/kg, iv treated immediately reperfusion measured after 24 hrs by immunofluoresence assay. It counts as functional, organism-based. Conditions: dose 95-950 µg/kg.

The test system of data set [11] is Rattus norvegicus. The data set is described as follows: Neuroprotective activity against middle cerebral artery occlusion-induced ischemia-reperfusion injury Sprague-Dawley rat model assessed as increase in Ki67+ cells in cerebral ischemic penumbra at 95 to 950 microg/kg, iv treated immediately reperfusion measured after 24 hrs in presence of PTIO by immunofluoresence assay. It counts as functional, organism-based. Conditions: dose 95-950 µg/kg.

Molecules are shown by their SMILES. Activity calls are given as the source filed them. The calls are words filed in the database; no cut-off is given here.

`O=C(/C(=C/c1ccccc1)C[N+](=O)[O-])c1ccccc1`: the half-life at 200 µM in data set [1] was 38.5 h; in data set [2], 5.3 h. The result with Cortical neurone [3], in the data set with Cortical neurone [4], with Rattus norvegicus [5], in the data set with Rattus norvegicus [8], in the data set on Rattus norvegicus [9] and in the data set on Rattus norvegicus [10] was Active. The outcome in the data set on Rattus norvegicus [6] and in the data set on Rattus norvegicus [11] was inactive. Further, the Activity entry in data set [7] is on record as “Non-Toxic”.

One may read the half-life as how long it takes for the measured level to halve.
